Test results: ChEMBL document CHEMBL4184092, “Chemical constituents from Taraxacum officinale and their α-glucosidase inhibitory activities” (Bioorg Med Chem Lett, 2018)
Calls of active or inactive are those of the source. The calls are words filed in the database; no cut-off is given here.

Experiments:
Saccharomyces cerevisiae [1] = assay: Inhibition of Saccharomyces cerevisiae alpha-glucosidase using p-nitro-phenyl-alpha-D-glucopyranoside as substrate at 200 uM preincubated with enzyme followed by substrate addition measured after 10 mins for every 2.5 to 5 mins relative to control
Procedure, shortened: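 Sample mixed with baker's yeast alpha-glucosidase stock (0.11 U/ml in 50 mM PBS) and preincubated at 36 °C. pNPG stock (1.35 mM) then added, incubated 10 min at 36 °C, and absorbance at 405 nm read every 2.5–5 min. PBS replaced sample as control. % inhibition = [1 − (ΔAbs sample/ΔAbs control)] × 100; triplicates; IC50 from six-concentration dose-inhibition curve.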

Saccharomyces cerevisiae [2] = assay: Competitive inhibition of Saccharomyces cerevisiae alpha-glucosidase using p-nitro-phenyl-alpha-D-glucopyranoside as substrate preincubated with enzyme followed by substrate addition measured after 10 mins by Lineweaver-Burk plot analysis
Procedure, shortened: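 Baker's yeast alpha-glucosidase (stock 0.11 U/ml in 50 mM PBS) with pNPG at various concentrations, 36 °C. Initial velocity taken as the per-minute change in 405 nm absorbance. Inhibition type assigned from Lineweaver-Burk plots at several inhibitor levels plus an uninhibited series.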

[3] = Inhibition of Saccharomyces cerevisiae alpha-glucosidase using p-nitro-phenyl-alpha-D-glucopyranoside as substrate preincubated with enzyme followed by substrate addition measured after 10 mins for every 2.5 to 5 mins
Saccharomyces cerevisiae [4] = assay: Mixed type inhibition of Saccharomyces cerevisiae alpha-glucosidase using p-nitro-phenyl-alpha-D-glucopyranoside as substrate preincubated with enzyme followed by substrate addition measured after 10 mins by Lineweaver-Burk plot analysis
Procedure, shortened: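 Baker's yeast α-glucosidase (stock 0.11 U/ml in 50 mM PBS) mixed with sample and incubated at 36 °C, then p-nitrophenyl-α-D-glucopyranoside added at various concentrations and incubated at 36 °C for 10 min. Initial velocity was taken as the rate of change of absorbance at 405 nm per min. Inhibition type was assigned from Lineweaver-Burk plots.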

Structure (SMILES): COc1cc(-c2cc(=O)c3c(O)cc(O)cc3o2)cc(OC)c1O[C@H](CO)[C@@H](O)c1ccc(O)cc1
- inhibition (Saccharomyces cerevisiae [1]): 8.7%

Structure (SMILES): O=C(Cc1ccc(O)cc1)O[C@H]1[C@@H](O)[C@H](OC(=O)Cc2ccc(O)cc2)[C@H](OC(=O)Cc2ccc(O)cc2)[C@@H](O)[C@@H]1O
- inhibition (Saccharomyces cerevisiae [1]): 77.6%
- inhibition (Saccharomyces cerevisiae [2]): Active
- IC50 [3]: 61.2 µM

Structure (SMILES): COc1cc(-c2cc(=O)c3c(O)cc(O)cc3o2)cc(OC)c1O[C@@H](CO)[C@@H](O)c1ccc(O)cc1
- inhibition (Saccharomyces cerevisiae [1]): 8.3%

Structure (SMILES): O=c1cc(-c2ccc(O)c(O)c2)oc2cc(O)cc(O)c12 [LUTEOLIN]
- inhibition (Saccharomyces cerevisiae [1]): 99.6%
- IC50 [3]: 39.8 µM
- inhibition (Saccharomyces cerevisiae [4]): Active

Structure (SMILES): CC1=CC(=O)CC(C)(C)[C@]1(O)/C=C/[C@@H](C)O[C@@H]1O[C@H](CO)[C@@H](O)[C@H](O)[C@H]1O
- inhibition (Saccharomyces cerevisiae [1]): 9.4%

Structure (SMILES): COC(=O)C[C@@H](CO)O[C@@H]1O[C@H](CO)[C@@H](O)[C@H](OC(=O)Cc2ccccc2)[C@H]1OC(=O)C(=O)c1ccc(O)cc1
- inhibition (Saccharomyces cerevisiae [1]): 56.6%
- IC50 [3]: 165 µM

Structure (SMILES): COc1cc([C@H](OC)[C@H](CO)Oc2c(OC)cc(-c3cc(=O)c4c(O)cc(O)cc4o3)cc2OC)ccc1O
- inhibition (Saccharomyces cerevisiae [1]): 9.1%

Structure (SMILES): COc1cc(-c2cc(=O)c3c(O)cc(O)cc3o2)cc(OC)c1O [TRICIN]
- inhibition (Saccharomyces cerevisiae [1]): 59.1%
- IC50 [3]: 162 µM

Structure (SMILES): O=C1C[C@@H](O[C@@H]2O[C@H](CO)[C@@H](O)[C@H](OC(=O)Cc3ccccc3)[C@H]2OC(=O)Cc2ccc(O)cc2)CO1
- inhibition (Saccharomyces cerevisiae [1]): 58.9%
- IC50 [3]: 145 µM
- inhibition (Saccharomyces cerevisiae [4]): Active

Structure (SMILES): CC1=CC(=O)CC(C)(C)[C@@]1(O)/C=C/[C@@H](C)O[C@@H]1O[C@H](CO)[C@@H](O)[C@H](O)[C@H]1O
- inhibition (Saccharomyces cerevisiae [1]): 13.7%

Structure (SMILES): COC(=O)C[C@@H](CO)O[C@@H]1O[C@H](CO)[C@@H](O)[C@H](O)[C@H]1OC(=O)C(=O)c1ccc(O)cc1
- inhibition (Saccharomyces cerevisiae [1]): 56.6%
- IC50 [3]: 165 µM

Structure (SMILES): CC(=O)/C=C/C1=C(C)[C@@H](O)[C@@H](O[C@@H]2O[C@H](CO)[C@@H](O)[C@H](O)[C@H]2O)CC1(C)C
- inhibition (Saccharomyces cerevisiae [1]): 0%

Structure (SMILES): COc1cc(/C=C/CO)cc(OC)c1O[C@@H]1O[C@H](CO)[C@@H](O)[C@H](O)[C@H]1O
- inhibition (Saccharomyces cerevisiae [1]): 1.8%

Structure (SMILES): C=C1C(=O)O[C@@H]2/C=C(\C)CC/C=C(\C(=O)O[C@@H]3O[C@H](CO)[C@@H](O)[C@H](O)[C@H]3O)CC[C@@H]12
- inhibition (Saccharomyces cerevisiae [1]): 13.1%

Structure (SMILES): O=C1C[C@@H](O[C@@H]2O[C@H](CO)[C@@H](O)[C@H](OC(=O)Cc3ccc(O)cc3)[C@H]2OC(=O)Cc2ccc(O)cc2)CO1
- inhibition (Saccharomyces cerevisiae [1]): 58.3%
- IC50 [3]: 152 µM

Structure (SMILES): COC(=O)C[C@@H](CO)O[C@@H]1O[C@H](CO)[C@@H](O)[C@H](OC(=O)Cc2ccccc2)[C@H]1OC(=O)Cc1ccc(O)cc1
- inhibition (Saccharomyces cerevisiae [1]): 59.7%
- IC50 [3]: 150 µM

Structure (SMILES): COC(=O)/C=C/c1ccc(O)c(O)c1
- inhibition (Saccharomyces cerevisiae [1]): 1.6%

Structure (SMILES): COc1cc(-c2oc3cc(O)cc(O)c3c(=O)c2O)cc(O)c1OC
- inhibition (Saccharomyces cerevisiae [1]): 57.4%
- IC50 [3]: 154 µM

Structure (SMILES): O=C1C[C@@H](O[C@@H]2O[C@H](CO)[C@@H](O)[C@H](O)[C@H]2OC(=O)Cc2ccc(O)cc2)CO1
- inhibition (Saccharomyces cerevisiae [1]): 57.6%
- IC50 [3]: 181 µM

Structure (SMILES): CC1(C)C[C@@H](O)C[C@@]2(C)OC(=O)C=C12
- inhibition (Saccharomyces cerevisiae [1]): 6.4%

Structure (SMILES): Nc1ncnc2c1ncn2[C@@H]1O[C@H](CO)[C@@H](O)[C@H]1O
- inhibition (Saccharomyces cerevisiae [1]): 10.3%

Structure (SMILES): O=c1ccc2cc(O[C@@H]3O[C@H](CO)[C@@H](O)[C@H](O)[C@H]3O)c(O)cc2o1
- inhibition (Saccharomyces cerevisiae [1]): 1.8%

Structure (SMILES): CC(=O)/C=C/[C@]12O[C@@]1(C)C[C@@H](O)CC2(C)C
- inhibition (Saccharomyces cerevisiae [1]): 17.6%

Structure (SMILES): COc1cc([C@H](OC)[C@@H](CO)Oc2c(OC)cc(-c3cc(=O)c4c(O)cc(O)cc4o3)cc2OC)ccc1O
- inhibition (Saccharomyces cerevisiae [1]): 13.2%

Structure (SMILES): C[C@H]1O[C@H](O[C@H]2[C@H](O)[C@@H](O)[C@@H](O[C@H]3[C@H](O)[C@@H](O)C(O)O[C@@H]3CO)O[C@@H]2CO)[C@H](O)[C@@H](O)[C@@H]1N[C@H]1C=C(CO)[C@@H](O)[C@H](O)[C@H]1O (stereo partly drawn) [ACARBOSE]
- inhibition (Saccharomyces cerevisiae [1]): 51.8%
- IC50 [3]: 180 µM

Structure (SMILES): CC(=O)/C=C/C1=C(C)[C@@H](O)[C@@H](O)CC1(C)C
- inhibition (Saccharomyces cerevisiae [1]): 11.5%

Structure (SMILES): COc1cc(-c2cc(=O)c3c(O)cc(O)cc3o2)ccc1O
- inhibition (Saccharomyces cerevisiae [1]): 56.9%

Structure (SMILES): CC1(C)C[C@H](O)C[C@@]2(C)OC(=O)C=C12
- inhibition (Saccharomyces cerevisiae [1]): 8.8%

Structure (SMILES): O=C(CO)c1c[nH]c2ccccc12
- inhibition (Saccharomyces cerevisiae [1]): 1.6%
